From the M2OR odorant receptor database
Positions count from the first letter of the chain named.

Experiments:
Settings in all cases: stereoisomer not certain
OR4C13 (Homo sapiens) = OR4C13 (Homo sapiens) (UniProt Q8NGP0)
In short: (§1)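 Each entry records the cell line, G-protein, co-transfected protein and tags used. Methods varied with the source, often transient luciferase assays in mammalian cell lines. A receptor–molecule pair is called responsive (active) if the original authors judged its signal statistically different from baseline and non-responsive (inactive) otherwise.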

OR4C15 (Homo sapiens) = OR4C15 (Homo sapiens) (UniProt Q8NGM1)
In short: as §1

OR4C16 (Homo sapiens) = target: T1, OR4C16 (Homo sapiens) (UniProt Q8NGL9)
T1 sequence (whole entry): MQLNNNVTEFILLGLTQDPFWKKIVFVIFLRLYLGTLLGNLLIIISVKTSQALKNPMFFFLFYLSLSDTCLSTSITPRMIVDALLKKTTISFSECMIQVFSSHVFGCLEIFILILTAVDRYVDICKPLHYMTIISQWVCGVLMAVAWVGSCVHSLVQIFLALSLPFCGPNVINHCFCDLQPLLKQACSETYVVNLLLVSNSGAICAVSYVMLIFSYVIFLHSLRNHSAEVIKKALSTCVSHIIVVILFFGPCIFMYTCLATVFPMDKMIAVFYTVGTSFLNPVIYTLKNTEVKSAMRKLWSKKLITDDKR
In short: as §1

OR4C3 (Homo sapiens) = OR4C3 (Homo sapiens) (UniProt Q8NH37)
In short: as §1

OR4C45 (Homo sapiens) [1] = target: T2, OR4C45 (Homo sapiens) (UniProt A6NMZ5)
T2 sequence (whole entry): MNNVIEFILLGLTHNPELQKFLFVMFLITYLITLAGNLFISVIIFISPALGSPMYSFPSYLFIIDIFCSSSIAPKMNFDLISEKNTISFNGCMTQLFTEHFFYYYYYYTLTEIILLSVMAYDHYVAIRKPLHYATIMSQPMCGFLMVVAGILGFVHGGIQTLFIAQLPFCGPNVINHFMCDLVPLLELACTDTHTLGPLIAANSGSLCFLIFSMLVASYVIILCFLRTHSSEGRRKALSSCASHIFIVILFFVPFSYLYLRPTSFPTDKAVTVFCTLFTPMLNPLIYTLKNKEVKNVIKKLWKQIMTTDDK
In short: as §1

OR4C46 (Homo sapiens) = OR4C46 (Homo sapiens) (UniProt A6NHA9)
In short: as §1

OR4C5 (Homo sapiens) = OR4C5 (Homo sapiens) (UniProt Q8NGB2)
In short: as §1

OR4C6 (Homo sapiens) = OR4C6 (Homo sapiens) (UniProt Q8NH72)
In short: as §1

OR4CB P8T = system: T3, OR4CB P8T
T3 sequence (whole entry): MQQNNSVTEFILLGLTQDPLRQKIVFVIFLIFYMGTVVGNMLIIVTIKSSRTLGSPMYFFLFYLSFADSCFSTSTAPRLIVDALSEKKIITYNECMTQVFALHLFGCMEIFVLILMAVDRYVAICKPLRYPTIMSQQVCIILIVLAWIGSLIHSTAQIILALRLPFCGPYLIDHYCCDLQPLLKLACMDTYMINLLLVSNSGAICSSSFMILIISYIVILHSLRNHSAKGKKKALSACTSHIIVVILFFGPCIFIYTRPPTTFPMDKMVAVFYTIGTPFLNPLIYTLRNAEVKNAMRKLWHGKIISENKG
In short: as §1

OR4CC = system: OR4CC
In short: as §1

OR4CD V133I = system: OR4CD V133I
In short: as §1

OR4CG T76A = system: T4, OR4CG T76A
T4 sequence (whole entry): T1 sequence (whole entry) with T76A
In short: as §1

OR4D1 (Homo sapiens) = OR4D1 (Homo sapiens) (UniProt Q15615)
In short: as §1

OR4D10 (Homo sapiens) = OR4D10 (Homo sapiens) (UniProt Q8NGI6)
In short: as §1

OR4D11 (Homo sapiens) = OR4D11 (Homo sapiens) (UniProt Q8NGI4)
In short: as §1

OR4D1 = system: OR4D1
In short: as §1

OR4D2 (Homo sapiens) = OR4D2 (Homo sapiens) (UniProt P58180)
In short: as §1

OR4C3 = system: OR4C3
In short: as §1

OR4C45 (Homo sapiens) [2] = target: OR4C45 (Homo sapiens) (UniProt A6NMZ5); remark: listed apart in the source
In short: as §1
Target sequence in this assay (A6NMZ5 whole entry): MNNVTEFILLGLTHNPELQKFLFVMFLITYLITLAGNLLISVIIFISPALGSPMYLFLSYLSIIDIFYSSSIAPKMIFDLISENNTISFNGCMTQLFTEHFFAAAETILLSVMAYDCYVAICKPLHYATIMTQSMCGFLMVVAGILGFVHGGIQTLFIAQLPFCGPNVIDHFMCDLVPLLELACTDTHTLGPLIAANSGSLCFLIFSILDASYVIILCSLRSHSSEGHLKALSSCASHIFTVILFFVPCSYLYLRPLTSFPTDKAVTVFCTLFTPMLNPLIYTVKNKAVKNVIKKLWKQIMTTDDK

OR4CF = system: OR4CF
In short: as §1

Measured: odorant receptor agonist call

OR4D1, sequence (as listed by the source): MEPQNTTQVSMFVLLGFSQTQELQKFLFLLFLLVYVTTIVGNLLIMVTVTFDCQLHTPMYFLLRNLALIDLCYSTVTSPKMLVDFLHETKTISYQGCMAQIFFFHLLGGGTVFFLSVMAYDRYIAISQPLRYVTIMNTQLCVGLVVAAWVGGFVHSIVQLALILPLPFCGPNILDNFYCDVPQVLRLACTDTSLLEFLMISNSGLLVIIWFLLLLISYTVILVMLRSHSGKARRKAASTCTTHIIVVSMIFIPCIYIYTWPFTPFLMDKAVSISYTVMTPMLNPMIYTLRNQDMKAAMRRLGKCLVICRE
OR4D10 (Homo sapiens), sequence (Q8NGI6 whole entry): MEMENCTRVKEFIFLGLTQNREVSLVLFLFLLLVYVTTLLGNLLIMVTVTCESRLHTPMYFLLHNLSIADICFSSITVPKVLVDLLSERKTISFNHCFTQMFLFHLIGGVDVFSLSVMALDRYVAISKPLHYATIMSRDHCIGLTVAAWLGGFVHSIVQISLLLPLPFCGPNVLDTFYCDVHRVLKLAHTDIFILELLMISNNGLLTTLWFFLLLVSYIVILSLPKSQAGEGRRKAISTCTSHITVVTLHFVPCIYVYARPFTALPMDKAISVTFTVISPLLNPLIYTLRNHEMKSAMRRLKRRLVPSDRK
OR4C3 (Homo sapiens), sequence (Q8NH37 whole entry): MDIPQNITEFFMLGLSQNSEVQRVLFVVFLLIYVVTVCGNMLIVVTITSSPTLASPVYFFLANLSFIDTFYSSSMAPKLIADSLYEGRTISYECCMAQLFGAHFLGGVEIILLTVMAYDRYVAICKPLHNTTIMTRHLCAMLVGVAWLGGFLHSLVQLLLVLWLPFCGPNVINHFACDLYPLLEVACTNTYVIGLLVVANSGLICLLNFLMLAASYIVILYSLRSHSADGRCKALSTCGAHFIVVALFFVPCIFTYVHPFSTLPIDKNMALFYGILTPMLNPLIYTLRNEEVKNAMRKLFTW
OR4C3, sequence (as listed by the source): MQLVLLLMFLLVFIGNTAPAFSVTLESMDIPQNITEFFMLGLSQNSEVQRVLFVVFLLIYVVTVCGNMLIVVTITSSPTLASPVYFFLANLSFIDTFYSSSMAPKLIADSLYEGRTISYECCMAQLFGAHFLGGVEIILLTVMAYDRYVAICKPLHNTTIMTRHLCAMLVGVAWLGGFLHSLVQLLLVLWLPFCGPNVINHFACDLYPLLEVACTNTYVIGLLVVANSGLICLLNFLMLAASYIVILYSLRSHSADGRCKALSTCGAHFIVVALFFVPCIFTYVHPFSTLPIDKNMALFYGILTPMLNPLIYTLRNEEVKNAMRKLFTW
OR4CC, sequence (as listed by the source): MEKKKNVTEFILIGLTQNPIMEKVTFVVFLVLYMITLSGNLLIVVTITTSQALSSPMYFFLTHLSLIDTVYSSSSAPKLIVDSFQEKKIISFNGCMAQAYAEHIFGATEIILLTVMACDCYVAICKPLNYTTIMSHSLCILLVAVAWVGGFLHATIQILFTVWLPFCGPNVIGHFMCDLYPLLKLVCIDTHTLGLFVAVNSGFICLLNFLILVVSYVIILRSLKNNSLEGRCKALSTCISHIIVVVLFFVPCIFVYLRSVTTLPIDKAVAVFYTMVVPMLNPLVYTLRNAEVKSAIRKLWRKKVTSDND
OR4D2 (Homo sapiens), sequence (P58180 whole entry): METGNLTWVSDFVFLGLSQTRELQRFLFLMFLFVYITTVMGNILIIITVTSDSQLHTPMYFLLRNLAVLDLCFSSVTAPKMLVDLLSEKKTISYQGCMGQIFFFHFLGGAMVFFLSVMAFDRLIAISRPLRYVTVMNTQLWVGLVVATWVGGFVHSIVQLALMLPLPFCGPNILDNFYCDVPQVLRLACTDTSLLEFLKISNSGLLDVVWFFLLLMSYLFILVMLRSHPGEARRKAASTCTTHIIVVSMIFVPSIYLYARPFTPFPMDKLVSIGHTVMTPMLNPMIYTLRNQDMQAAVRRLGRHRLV
OR4C15 (Homo sapiens), sequence (Q8NGM1 whole entry): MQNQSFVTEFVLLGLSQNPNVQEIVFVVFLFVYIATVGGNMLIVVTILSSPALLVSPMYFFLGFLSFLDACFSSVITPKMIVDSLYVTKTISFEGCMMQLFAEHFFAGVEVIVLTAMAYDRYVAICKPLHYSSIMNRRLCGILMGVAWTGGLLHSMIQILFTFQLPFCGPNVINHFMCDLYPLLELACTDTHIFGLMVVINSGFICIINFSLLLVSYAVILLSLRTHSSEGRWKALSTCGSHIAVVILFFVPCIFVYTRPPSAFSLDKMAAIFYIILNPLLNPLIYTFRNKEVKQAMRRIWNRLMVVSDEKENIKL
OR4D11 (Homo sapiens), sequence (Q8NGI4 whole entry): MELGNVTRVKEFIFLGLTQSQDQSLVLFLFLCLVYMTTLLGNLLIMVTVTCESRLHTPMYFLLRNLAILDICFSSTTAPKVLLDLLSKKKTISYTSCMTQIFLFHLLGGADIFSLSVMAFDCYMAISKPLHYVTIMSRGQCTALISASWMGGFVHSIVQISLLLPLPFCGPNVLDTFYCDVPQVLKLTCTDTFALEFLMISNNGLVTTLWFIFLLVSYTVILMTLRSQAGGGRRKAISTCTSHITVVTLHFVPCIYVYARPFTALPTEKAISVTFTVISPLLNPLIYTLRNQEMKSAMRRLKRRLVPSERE
OR4C13 (Homo sapiens), sequence (Q8NGP0 whole entry): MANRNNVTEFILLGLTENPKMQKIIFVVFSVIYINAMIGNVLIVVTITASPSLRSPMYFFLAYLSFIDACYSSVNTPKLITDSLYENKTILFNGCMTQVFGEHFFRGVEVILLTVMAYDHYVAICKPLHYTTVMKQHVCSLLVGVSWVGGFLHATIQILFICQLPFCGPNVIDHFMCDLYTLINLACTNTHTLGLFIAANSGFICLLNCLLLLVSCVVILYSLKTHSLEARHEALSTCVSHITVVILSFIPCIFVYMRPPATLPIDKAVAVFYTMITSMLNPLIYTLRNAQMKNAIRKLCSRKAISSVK
OR4CF, sequence (as listed by the source): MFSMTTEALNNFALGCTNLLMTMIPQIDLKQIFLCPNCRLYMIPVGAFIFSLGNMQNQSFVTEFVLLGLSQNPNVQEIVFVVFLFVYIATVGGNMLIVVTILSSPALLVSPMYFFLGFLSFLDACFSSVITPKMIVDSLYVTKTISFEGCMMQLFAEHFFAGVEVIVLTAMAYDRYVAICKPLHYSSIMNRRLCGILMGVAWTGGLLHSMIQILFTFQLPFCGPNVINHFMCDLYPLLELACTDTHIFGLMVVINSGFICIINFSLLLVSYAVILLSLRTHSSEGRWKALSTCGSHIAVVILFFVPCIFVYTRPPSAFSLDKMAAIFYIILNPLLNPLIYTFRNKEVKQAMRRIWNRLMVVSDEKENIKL
OR4C46 (Homo sapiens), sequence (A6NHA9 whole entry): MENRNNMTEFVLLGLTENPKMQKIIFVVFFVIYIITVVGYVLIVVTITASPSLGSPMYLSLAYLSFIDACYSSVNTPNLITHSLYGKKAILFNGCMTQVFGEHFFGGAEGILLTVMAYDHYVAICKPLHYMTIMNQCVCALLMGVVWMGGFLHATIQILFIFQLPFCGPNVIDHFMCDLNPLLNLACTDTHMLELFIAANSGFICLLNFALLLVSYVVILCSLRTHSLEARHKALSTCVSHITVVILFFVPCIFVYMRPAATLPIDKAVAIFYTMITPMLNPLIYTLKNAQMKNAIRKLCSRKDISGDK
OR4C5 (Homo sapiens), sequence (Q8NGB2 whole entry): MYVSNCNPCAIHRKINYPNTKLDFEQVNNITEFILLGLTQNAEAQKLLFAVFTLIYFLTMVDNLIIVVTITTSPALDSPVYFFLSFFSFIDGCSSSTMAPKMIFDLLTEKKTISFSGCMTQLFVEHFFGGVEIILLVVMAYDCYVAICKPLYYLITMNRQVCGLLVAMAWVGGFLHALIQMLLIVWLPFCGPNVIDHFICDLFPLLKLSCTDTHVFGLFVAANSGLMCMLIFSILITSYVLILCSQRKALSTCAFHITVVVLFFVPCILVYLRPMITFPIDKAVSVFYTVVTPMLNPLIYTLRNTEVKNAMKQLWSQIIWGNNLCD
OR4C6 (Homo sapiens), sequence (Q8NH72 whole entry): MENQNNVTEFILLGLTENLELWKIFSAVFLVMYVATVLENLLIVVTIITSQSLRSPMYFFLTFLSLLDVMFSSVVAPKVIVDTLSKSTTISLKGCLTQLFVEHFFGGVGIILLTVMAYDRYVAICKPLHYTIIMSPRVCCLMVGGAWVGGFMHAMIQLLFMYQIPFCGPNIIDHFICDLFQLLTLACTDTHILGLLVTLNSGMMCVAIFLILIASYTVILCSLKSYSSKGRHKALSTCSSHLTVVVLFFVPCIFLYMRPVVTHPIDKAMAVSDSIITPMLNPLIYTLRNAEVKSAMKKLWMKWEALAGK
OR4D1 (Homo sapiens), sequence (Q15615 whole entry): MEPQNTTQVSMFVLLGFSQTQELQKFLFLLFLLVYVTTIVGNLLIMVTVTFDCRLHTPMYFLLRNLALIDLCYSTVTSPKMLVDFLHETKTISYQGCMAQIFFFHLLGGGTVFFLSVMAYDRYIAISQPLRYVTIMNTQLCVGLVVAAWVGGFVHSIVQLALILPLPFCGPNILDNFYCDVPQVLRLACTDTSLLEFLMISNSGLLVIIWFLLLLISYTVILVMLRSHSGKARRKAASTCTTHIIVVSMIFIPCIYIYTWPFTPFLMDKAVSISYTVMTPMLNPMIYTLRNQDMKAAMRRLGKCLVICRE

CCCCCCC=CCCC=O
not listed: OR4C3 | OR4C45 (Homo sapiens) [2] | OR4CF
inactive: all other assays above

CCCCC(S)C(C)CO (stereo unspecified)
not listed: OR4CB P8T | OR4CC | OR4CD V133I | OR4CG T76A | OR4D1 | OR4C3 | OR4C45 (Homo sapiens) [2] | OR4CF
inactive: all other assays above

CCC1OC(=O)C(O)=C1C (stereo unspecified)
not listed: OR4C15 (Homo sapiens) | OR4C3 (Homo sapiens) | OR4C45 (Homo sapiens) [1]
inactive: all other assays above

CC1=C(O)C(=O)C(C)O1 (stereo unspecified)
not listed: OR4C15 (Homo sapiens) | OR4C3 (Homo sapiens) | OR4C45 (Homo sapiens) [1]
inactive: all other assays above

CCCC(S)CCOC(C)=O (stereo unspecified)
not listed: OR4C15 (Homo sapiens) | OR4C3 (Homo sapiens) | OR4C45 (Homo sapiens) [1]
inactive: all other assays above

CC(=O)c1c(C)c([N+](=O)[O-])c(C(C)(C)C)c([N+](=O)[O-])c1C
not listed: OR4CB P8T | OR4CC | OR4CD V133I | OR4CG T76A | OR4D1 | OR4C3 | OR4C45 (Homo sapiens) [2] | OR4CF
inactive: all other assays above

CC(CO)CS (stereo unspecified)
not listed: OR4CB P8T | OR4CC | OR4CD V133I | OR4CG T76A | OR4D1 | OR4C3 | OR4C45 (Homo sapiens) [2] | OR4CF
inactive: all other assays above

CCCCCC(=O)C(C)C(C)=O (stereo unspecified)
not listed: OR4CB P8T | OR4CC | OR4CD V133I | OR4CG T76A | OR4D1 | OR4C3 | OR4C45 (Homo sapiens) [2] | OR4CF
inactive: all other assays above

CCC(S)C(C)CO (stereo unspecified)
not listed: OR4CB P8T | OR4CC | OR4CD V133I | OR4CG T76A | OR4D1 | OR4C3 | OR4C45 (Homo sapiens) [2] | OR4CF
inactive: all other assays above

CC1CCCCCCCCCCCCC(=O)C1 (stereo unspecified)
not listed: OR4CB P8T | OR4CC | OR4CD V133I | OR4CG T76A | OR4D1 | OR4C3 | OR4C45 (Homo sapiens) [2] | OR4CF
inactive: all other assays above

CCCCCC(S)C(C)CO (stereo unspecified)
not listed: OR4CB P8T | OR4CC | OR4CD V133I | OR4CG T76A | OR4D1 | OR4C3 | OR4C45 (Homo sapiens) [2] | OR4CF
inactive: all other assays above

CCC1OC(C)=C(O)C1=O (stereo unspecified)
not listed: OR4C15 (Homo sapiens) | OR4C3 (Homo sapiens) | OR4C45 (Homo sapiens) [1]
inactive: all other assays above

Cc1cnc(C)c(C)n1
not listed: OR4C15 (Homo sapiens) | OR4C3 (Homo sapiens) | OR4C45 (Homo sapiens) [1]
inactive: all other assays above

CC(C)=CCCC(C)=CCO
inactive: OR4C3

CC1=NC(C)C(C)S1 (stereo unspecified)
not listed: OR4C15 (Homo sapiens) | OR4C3 (Homo sapiens) | OR4C45 (Homo sapiens) [1]
inactive: all other assays above

CC1=C(O)C(=O)OC1C (stereo unspecified)
not listed: OR4C15 (Homo sapiens) | OR4C3 (Homo sapiens) | OR4C45 (Homo sapiens) [1]
inactive: all other assays above
